From ChEMBL document CHEMBL5331102, “Novel S1R agonists counteracting NMDA excitotoxicity and oxidative stress: A step forward in the discovery of neuroprotective agents” (Eur J Med Chem, 2023)
Calls of active or inactive are those of the source. The calls are words filed in the database; no cut-off is given here.

Columns and labels:
[1] = test system: SH-SY5Y; assay: Neuroprotective activity in human SH-SY5Y cells assessed as prevention of NMDA induced cytotoxicity by measuring cell viability at 1 to 5 uM incubated for 24 hrs in presence of NMDA by MTT assay; format: functional, cell-based; details: dose 1-5 µM
Method in brief: (§1)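 SH-SY5Y cells (~7000/well) co-incubated 24 h at 37 °C in 2% FBS medium with toxic stimulus (NMDA 250 μM or oligomycin 2.5 μM) plus compound at 0.1–5 μM. Viability by MTT, expressed as % of control.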

[2] = test system: SH-SY5Y; assay: Neuroprotective activity in human SH-SY5Y cells assessed as prevention of NMDA induced cytotoxicity by measuring cell viability at 0.1 to 0.5 uM incubated for 24 hrs in presence of NMDA by MTT assay; format: functional, cell-based; details: dose 0.1-0.5 µM; method in brief: as §1
[3] = test system: SH-SY5Y; assay: Cytotoxicity against human SH-SY5Y cells assessed as reduction in cell viability at 5 uM incubated for 72 hrs by MTT assay; format: toxicity, cell-based
Method in brief: (§2)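 SH-SY5Y cells kept in DMEM/10% FBS, 2 mM glutamine, 37 °C, 5% CO2; ~7000 cells/well, after 1 day given compound (six concentrations, 0.1–100 μM; DMSO stocks 10 mM) in 2% FBS medium for 72 h. MTT (0.5% w/v, 2 h), formazan dissolved in DMSO, absorbance read; triplicates, % of untreated control.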

[4] = Cytotoxicity against human SH-SY5Y cells assessed as reduction in cell viability incubated for 72 hrs by MTT assay; format: toxicity, cell-based; method in brief: as §2
[5] = molecular target: Sigma intracellular receptor 2 (Homo sapiens, UniProt Q5BJF2); assay: Binding affinity to sigma 2 receptor (unknown origin) assessed as inhibition constant
Sequence of Sigma intracellular receptor 2 (Q5BJF2 whole entry): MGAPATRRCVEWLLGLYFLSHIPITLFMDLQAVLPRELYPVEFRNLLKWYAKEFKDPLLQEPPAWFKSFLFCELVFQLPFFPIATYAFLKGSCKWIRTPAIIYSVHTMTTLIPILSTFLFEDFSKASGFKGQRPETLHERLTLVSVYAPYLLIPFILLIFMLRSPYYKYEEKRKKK
Method in brief: (§3)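 Radioligand displacement at S1R with [3H](+)pentazocine (15 nM) and at S2R with [3H]DTG (25 nM); S2R assay includes 1 μM cold (+)pentazocine to mask S1R sites. Bound radioactivity counted by scintillation. IC50 and Hill slope from non-linear Hill fit of competition curves; Ki by Cheng–Prusoff using radioligand concentration and KD from Scatchard plot.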

[6] = test system: PC-12; assay: Neuroprotective activity in rat PC12 cells assessed as induction of NGF-mediated neurite outgrowth at 0.5 uM in presence of NE-100 by neurite outgrowth assay; format: functional, cell-based
Method in brief: (§4)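 PC12 cells stimulated with NGF (2.5 nM) and treated with compound up to 5 μM, alone or after pre-treatment with S1R antagonist NE-100 (3 μM); read-out is percentage of cells bearing neurite sprouts; mean ± SEM of three independent experiments.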

[7] = test system: PC-12; assay: Neuroprotective activity in rat PC12 cells assessed as induction of NGF-mediated neurite outgrowth at 0.5 uM by neurite outgrowth assay (Rvb=26 +/- 4%); format: functional; method in brief: as §4
[8] = molecular target: T1, Sigma non-opioid intracellular receptor 1 (Homo sapiens, UniProt Q99720); assay: Displacement of [3H]-(+)-pentazocine from sigma 1 receptor (unknown origin) at 25 nM by scintillation counting analysis; details: filed as agonist
T1 sequence (Q99720 whole entry): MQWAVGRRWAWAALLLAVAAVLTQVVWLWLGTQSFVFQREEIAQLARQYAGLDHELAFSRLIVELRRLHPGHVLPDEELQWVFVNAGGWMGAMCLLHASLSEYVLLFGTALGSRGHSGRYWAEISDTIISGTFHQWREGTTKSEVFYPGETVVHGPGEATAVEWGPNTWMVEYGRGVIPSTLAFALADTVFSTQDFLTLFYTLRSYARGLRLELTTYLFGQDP
Method in brief: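 Single-concentration screen at 25 nM test compound against [3H](+)pentazocine (15 nM) at S1R; scintillation counting; result given as % inhibition of control specific binding, i.e. 100 minus measured/control specific binding ×100.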

[9] = molecular target: Glutamate [NMDA] receptor (Homo sapiens) (UniProt Q05586+Q12879+Q13224+O15399+O60391+Q14957+Q8TCU5); assay: Displacement of [3H]CGP39653 from human NMDAR at 25 nM by scintillation counting analysis; format: protein-complex assay
Method in brief: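 NMDA receptor binding with [3H]CGP39653 (5 nM) as radioligand, test compound at 25 nM; displacement read by scintillation counting and reported as % inhibition of control specific binding.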

[10] = Selectivity index, ratio of Ki for sigma 2 receptor (unknown origin) to Ki for sigma 1 receptor (unknown origin)
[11] = molecular target: T1, Sigma non-opioid intracellular receptor 1; assay: Binding affinity to sigma 1 receptor (unknown origin) assessed as inhibition constant; method in brief: as §3

SMILES	Ki [5] [nM]	Ratio Ki [10]	Ki [11] [nM]	other results
CC12CC3CC(C)(C1)CC(N)(C3)C2 [MEMANTINE]	–	–	–	Activity [1]: inactive; Activity [2]: Active; Activity [3]: 70%; CC50 at 72 h [4]: 98000 nM
COc1ccc(CCN2CCN(CCCc3ccccc3)CC2)cc1OC [[11C]SA4503]	63	–	–	–
C[C@H](CCN1CCCCC1)c1ccc(-c2ccccc2)cc1	–	–	–	Activity [6]: inactive; Activity [7]: 36%
c1ccc(CN2CCN(CCSc3ccccc3)CC2)cc1	–	–	–	Activity [8]: > 95%; Activity [9]: < 11.9%
c1ccc(CN2CCN(CC3CSCS3)CC2)cc1 (configuration not stated)	–	43	–	–
c1ccc(CN2CCN(CCCOC3CCCCC3)CC2)cc1	–	–	–	Activity [8]: > 95%; Activity [9]: < 11.9%
c1ccc(CN2CCN(CCCSC3CCCCC3)CC2)cc1	–	–	–	Activity [8]: > 95%; Activity [9]: < 11.9%
c1ccc(CN2CCN(CC3COC4(CCCCC4)O3)CC2)cc1 (configuration not stated)	35	47	0.74	–

More lines, main results first:

Ki [5] [nM]	Ratio Ki [10]	Ki [11] [nM]	SMILES	other results
12	24	0.5	CC1(C)SCC(CN2CCC(Cc3ccccc3)CC2)S1 (configuration not stated)	–
–	–	6.3	CN(C)CC1CCOC1(c1ccccc1)c1ccccc1 (configuration not stated) [BLARCAMESINE]	–
5	0.4	12	c1ccc(CC2CCN(CC3CSC4(CCCCC4)S3)CC2)cc1 (configuration not stated)	–
91	70	1.3	c1ccc(CN2CCN(CC3CSC4(CCCCC4)O3)CC2)cc1 (configuration not stated)	–
